Results reported in ChEMBL document CHEMBL1140227, “Histone deacetylase inhibitors through click chemistry” (J Med Chem, 2008).

How the values were obtained:
Assay type in all cases: functional
UACC-257 = experiment: Growth inhibition of human UACC257 cells at 10 uM relative to control; conditions: values are per cent of control
In short: (§1)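 Single-dose NCI human tumour cell line screen, run by the NIH. Percent inhibition of cell line growth was calculated by comparison with untreated samples.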

HT-29 = experiment: Growth inhibition of human HT-29 cells at 10 uM relative to control; conditions: values are per cent of control
In short: (§2)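 Single-dose preliminary screen in the NCI human cancer cell line panel, run by the NIH. Percent inhibition of cell line growth was calculated by comparison with untreated samples.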

SF-295 = experiment: Growth inhibition of human SF295 cells at 10 uM relative to control; conditions: values are per cent of control; in short: as §2
Malme-3M = experiment: Growth inhibition of human MALME-3M cells at 10 uM relative to control; conditions: values are per cent of control; in short: as §2
CAKI-1 = experiment: Growth inhibition of human Caki1 cells at 10 uM relative to control; conditions: values are per cent of control; in short: as §2
HL-60(TB) = experiment: Growth inhibition of human HL-60(TB) cells at 10 uM relative to control; conditions: read-out: INH
In short: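 Single-dose cell line screen run by the NCI (NIH) in its human cancer cell line panel, which includes the leukemia line HL-60(TB). Percent growth inhibition was calculated by comparison with untreated samples.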

U-251 = experiment: Growth inhibition of human U251 cells at 10 uM relative to control; conditions: values are per cent of control; in short: as §1
PC-3 = experiment: Growth inhibition of human PC3 cells at 10 uM relative to control; conditions: values are per cent of control; in short: as §2
SK-OV-3 = experiment: Growth inhibition of human SKOV3 cells at 10 uM relative to control; conditions: values are per cent of control; in short: as §2
MDA-MB-468 = experiment: Growth inhibition of human MDA-MB-468 cells at 10 uM relative to control; conditions: values are per cent of control; in short: as §2
SF-539 = experiment: Growth inhibition of human SF539 cells at 10 uM relative to control; conditions: values are per cent of control; in short: as §2
UO-31 = experiment: Growth inhibition of human UO31 cells at 10 uM relative to control; conditions: values are per cent of control; in short: as §1
NCI-H460 = experiment: Growth inhibition of human NCI-H460 cells at 10 uM relative to control; conditions: values are per cent of control; in short: as §2
MOLT-4 = experiment: Growth inhibition of human MOLT4 cells at 10 uM relative to control; conditions: values are per cent of control; in short: as §2
OVCAR-8 = experiment: Growth inhibition of human OVCAR8 cells at 10 uM relative to control; conditions: values are per cent of control; in short: as §2
cells = conditions: Homo sapiens, Cancer cell lines
SNB-19 = experiment: Growth inhibition of human SNB19 cells at 10 uM relative to control; conditions: values are per cent of control; in short: as §2
OVCAR-4 = experiment: Growth inhibition of human OVCAR4 cells at 10 uM relative to control; conditions: values are per cent of control; in short: as §2
M14 = experiment: Growth inhibition of human M14 cells at 10 uM relative to control; conditions: values are per cent of control; in short: as §2
A549 = experiment: Growth inhibition of human A549 cells at 10 uM relative to control; conditions: values are per cent of control; in short: as §2
HCT-116 = experiment: Growth inhibition of human HCT116 cells at 10 uM relative to control; conditions: values are per cent of control; in short: as §2
MCF7 = experiment: Growth inhibition of human MCF7 cells at 10 uM relative to control; conditions: values are per cent of control; in short: as §2
K562 = experiment: Growth inhibition of human K562 cells at 10 uM relative to control; conditions: values are per cent of control; in short: as §2
NCI-H226 = experiment: Growth inhibition of human NCI-H226 cells at 10 uM relative to control; conditions: values are per cent of control; in short: as §2
COLO 205 = experiment: Growth inhibition of human COLO205 cells at 10 uM relative to control; conditions: values are per cent of control; in short: as §2
NCI/ADR-RES = experiment: Growth inhibition of human NCI/ADR-RES cells at 10 uM relative to control; conditions: values are per cent of control; in short: as §2
UACC-62 = experiment: Growth inhibition of human UACC62 cells at 10 uM relative to control; conditions: values are per cent of control; in short: as §1
SK-MEL-2 = experiment: Growth inhibition of human SK-MEL-2 cells at 10 uM relative to control; conditions: values are per cent of control; in short: as §2
A498 = experiment: Growth inhibition of human A498 cells at 10 uM relative to control; conditions: values are per cent of control; in short: as §2
[1] = Growth inhibition of human RPMI8266 cells at 10 uM relative to control; conditions: values are per cent of control; in short: as §2
MDA-MB-435 = experiment: Growth inhibition of human MDA-MB-435 cells at 10 uM relative to control; conditions: values are per cent of control; in short: as §2
HOP-62 = experiment: Growth inhibition of human HOP62 cells at 10 uM relative to control; conditions: values are per cent of control; in short: as §2
OVCAR-5 = experiment: Growth inhibition of human OVCAR5 cells at 10 uM relative to control; conditions: values are per cent of control; in short: as §2
EKVX = experiment: Growth inhibition of human EKVX cells at 10 uM relative to control; conditions: values are per cent of control; in short: as §2
HCT-15 = experiment: Growth inhibition of human HCT15 cells at 10 uM relative to control; conditions: values are per cent of control; in short: as §2
DU-145 = experiment: Growth inhibition of human DU145 cells at 10 uM relative to control; conditions: values are per cent of control; in short: as §2
NCI-H322M = experiment: Growth inhibition of human NCI-H322M cells at 10 uM relative to control; conditions: values are per cent of control; in short: as §2
NCI-H522 = experiment: Growth inhibition of human NCI-H522 cells at 10 uM relative to control; conditions: values are per cent of control; in short: as §2
[2] = Growth inhibition of human Hs 578T cells at 10 uM relative to control; conditions: values are per cent of control; in short: as §2
BT-549 = experiment: Growth inhibition of human BT549 cells at 10 uM relative to control; conditions: values are per cent of control; in short: as §2
TK-10 = experiment: Growth inhibition of human TK10 cells at 10 uM relative to control; conditions: values are per cent of control; in short: as §1
786-0 = experiment: Growth inhibition of human 786-0 cells at 10 uM relative to control; conditions: values are per cent of control; in short: as §2
NCI-H23 = experiment: Growth inhibition of human NCI-H23 cells at 10 uM relative to control; conditions: values are per cent of control; in short: as §2
OVCAR-3 = experiment: Growth inhibition of human OVCAR-3 cells at 10 uM relative to control; conditions: values are per cent of control; in short: as §2
SW-620 = experiment: Growth inhibition of human SW620 cells at 10 uM relative to control; conditions: values are per cent of control; in short: as §1
IGROV-1 = experiment: Growth inhibition of human IGROV1 cells at 10 uM relative to control; conditions: values are per cent of control; in short: as §2
LOX IMVI = experiment: Growth inhibition of human LOXIMVI cells at 10 uM relative to control; conditions: values are per cent of control; in short: as §2
MDA-MB-231 = experiment: Growth inhibition of human MDA-MB-231 cells at 10 uM relative to control; conditions: values are per cent of control; in short: as §2
SNB-75 = experiment: Growth inhibition of human SNB75 cells at 10 uM relative to control; conditions: values are per cent of control; in short: as §1
ACHN = experiment: Growth inhibition of human ACHN cells at 10 uM relative to control; conditions: values are per cent of control; in short: as §2
SK-MEL-28 = experiment: Growth inhibition of human SK-MEL-28 cells at 10 uM relative to control; conditions: values are per cent of control; in short: as §2
KM12 = experiment: Growth inhibition of human KM12 cells at 10 uM relative to control; conditions: values are per cent of control; in short: as §2
CCRF-CEM = experiment: Growth inhibition of human CCRF-CEM cells at 10 uM relative to control; conditions: values are per cent of control; in short: as §2
SN12C = experiment: Growth inhibition of human SN12C cells at 10 uM relative to control; conditions: values are per cent of control; in short: as §2
HCC 2998 = experiment: Growth inhibition of human HCC2998 cells at 10 uM relative to control; conditions: values are per cent of control; in short: as §2
T47D = experiment: Growth inhibition of human T47D cells at 10 uM relative to control; conditions: values are per cent of control; in short: as §1
SK-MEL-5 = experiment: Growth inhibition of human SK-MEL-5 cells at 10 uM relative to control; conditions: values are per cent of control; in short: as §2
SF-268 = experiment: Growth inhibition of human SF268 cells at 10 uM relative to control; conditions: values are per cent of control; in short: as §2

Compound: O=C(NO)c1cn(C/C=C/c2ccccc2)nn1
- growth, % of control at 10 µM (UACC-257): 125%
- growth, % of control at 10 µM (HT-29): 104%
- growth, % of control at 10 µM (SF-295): 108%
- growth, % of control at 10 µM (Malme-3M): 110%
- growth, % of control at 10 µM (CAKI-1): 95%
- growth, % of control at 10 µM (HL-60(TB)): 94.5%
- growth, % of control at 10 µM (U-251): 90.1%
- growth, % of control at 10 µM (PC-3): 77.6%
- growth, % of control at 10 µM (SK-OV-3): 107%
- growth, % of control at 10 µM (MDA-MB-468): 105%
- growth, % of control at 10 µM (SF-539): 135%
- growth, % of control at 10 µM (UO-31): 72.7%
- growth, % of control at 10 µM (NCI-H460): 131%
- growth, % of control at 10 µM (MOLT-4): 79.6%
- growth, % of control at 10 µM (OVCAR-8): 106%
- inhibition at 10 µM (cells): > 95%
- growth, % of control at 10 µM (SNB-19): 94.9%
- growth, % of control at 10 µM (OVCAR-4): 94.3%
- growth, % of control at 10 µM (M14): 106%
- growth, % of control at 10 µM (A549): 107%
- growth, % of control at 10 µM (HCT-116): 100%
- growth, % of control at 10 µM (MCF7): 122%
- growth, % of control at 10 µM (K562): 119%
- growth, % of control at 10 µM (NCI-H226): 91.1%
- growth, % of control at 10 µM (COLO 205): 133%
- growth, % of control at 10 µM (NCI/ADR-RES): 107%
- growth, % of control at 10 µM (UACC-62): 102%
- growth, % of control at 10 µM (SK-MEL-2): 95.7%
- growth, % of control at 10 µM (A498): 95.2%
- growth, % of control at 10 µM [1]: 94.5%
- growth, % of control at 10 µM (MDA-MB-435): 103%
- growth, % of control at 10 µM (HOP-62): 92.4%
- growth, % of control at 10 µM (OVCAR-5): 104%
- growth, % of control at 10 µM (EKVX): 89.9%
- growth, % of control at 10 µM (HCT-15): 98.8%
- growth, % of control at 10 µM (DU-145): 167%
- growth, % of control at 10 µM (NCI-H322M): 109%
- growth, % of control at 10 µM (NCI-H522): 92.5%
- growth, % of control at 10 µM [2]: 95.5%
- growth, % of control at 10 µM (BT-549): 107%
- growth, % of control at 10 µM (TK-10): 130%
- growth, % of control at 10 µM (786-0): 132%
- growth, % of control at 10 µM (NCI-H23): 104%
- growth, % of control at 10 µM (OVCAR-3): 97.1%
- growth, % of control at 10 µM (SW-620): 98.4%
- growth, % of control at 10 µM (IGROV-1): 89.4%
- growth, % of control at 10 µM (LOX IMVI): 90.2%
- growth, % of control at 10 µM (MDA-MB-231): 96.1%
- growth, % of control at 10 µM (SNB-75): 79.8%
- growth, % of control at 10 µM (ACHN): 101%
- growth, % of control at 10 µM (SK-MEL-28): 104%
- growth, % of control at 10 µM (KM12): 104%
- growth, % of control at 10 µM (CCRF-CEM): 61%
- growth, % of control at 10 µM (SN12C): 95.3%
- growth, % of control at 10 µM (HCC 2998): 105%
- growth, % of control at 10 µM (T47D): 97.8%
- growth, % of control at 10 µM (SK-MEL-5): 148%
- growth, % of control at 10 µM (SF-268): 92.8%
